The subject of data set [1] is BV-2. Briefly: Induction of H2S generation in mouse BV2 cells at 100 uM after 45 mins by WSP-1 fluorescence dye based spectrofluorimetric analysis. Type of data set: functional, cell-based. In short, it runs like this:
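BV-2 cells, 72 × 10³/well, were seeded serum-free 24 h before the assay and loaded with WSP-1 for 30 min. Dye was then replaced with compound in HEPES-buffered saline, pH 7.4 (vehicle DMSO 1%). Fluorescence was recorded for 45 min, and total H₂S release was expressed as AUC of fluorescence index. Data are mean ± SE, n=9, with diallyl disulfide as reference donor.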

The test system of data set [2] is BV-2. As to the kind of experiment: Cytoprotection against LPS-induced cell damage in mouse BV2 cells assessed as cell viability at 1 uM preincubated with compound for 1 hr followed by LPS addition and measured after 24 hrs by cell analyser based assay (reference value: 80.6 +/- 1.2%). Type of data set: functional. Conditions: read-out: Activity.
In data set [3] the test system is BV-2. As to the kind of experiment: Antioxidant activity in mouse BV2 cells assessed as effect on LPS-induced ROS release at 1 uM preincubated with compound for 1 hr followed by LPS addition and measured after 24 hrs by cell analyser based assay (reference value: 154 +/- 3.8%). Type of data set: functional.
Data set [4] has as its system BV-2. Briefly: Inhibition of LPS-induced nitric oxide in mouse BV2 cells assessed as reduction in intracellular nitric oxide level at 1 uM preincubated with compound for 1 hr followed by LPS addition and measured after 24 hrs by cell analyser based assay (reference value: 145.7 +/- 4.4%). Type of data set: functional.
Data set [5] deals with BV-2. As to the kind of experiment: Cytoprotection against LPS-induced cell damage in mouse BV2 cells assessed as increase in cell viability at 1 uM preincubated with compound for 1 hr followed by LPS addition and measured after 24 hrs by cell analyser based assay (reference value: 80.6 +/- 1.2%). Type of data set: functional.
Data set [6] concerns BV-2. As to the kind of experiment: Antioxidant activity in mouse BV2 cells assessed as reduction in LPS-induced ROS release at 1 uM preincubated with compound for 1 hr followed by LPS addition and measured after 24 hrs by cell analyser based assay (reference value: 154 +/- 3.8%). Also noted: scale not given: the % may be the effect or the level left. Type of data set: functional.

The test system of data set [7] is BV-2. As to the kind of experiment: Inhibition of LPS-induced nitric oxide in mouse BV2 cells assessed as intracellular nitric oxide level at 1 uM preincubated with compound for 1 hr followed by LPS addition and measured after 24 hrs by cell analyser based assay (reference value: 145.7 +/- 4.4%). Type of data set: functional. Further details: scale not given: the % may be the effect or the level left.

For data set [8], the system named is SH-SY5Y. Briefly: Cytotoxicity against human SH-SY5Y cells assessed as cell viability up to 5 uM after 24 hrs by MTT assay. Type of data set: cell-based. The method, boiled down:
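SH-SY5Y cells, 2 × 10⁴/well, were allowed 24 h to attach, then exposed for 24 h to a series of concentrations (1.25–40). MTT (0.5 mg/mL in HBSS) was applied for 2 h at 37 °C, and formazan was dissolved in isopropanol and read at 570 nm (ref 690 nm). Results are % viability versus untreated cells.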
On the technique in general: Tetrazolium dyes change colour on reduction, which living cells bring about.

Data set [9] relates to SH-SY5Y. As to the kind of experiment: Neuroprotection against amyloid beta (1 to 42 residues)-induced toxicity in human SH-SY5Y cells preincubated for 24 hrs followed by amyloid beta addition and measured after 4 hrs by MTT-based exocytosis assay. Type of data set: functional, cell-based. In short, it runs like this: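 Aβ1-42 was dissolved in hexafluoroisopropanol (1 mg/mL), sonicated, held 24 h at room temperature and lyophilised. SH-SY5Y cells, 3 × 10⁴/well, were pretreated 24 h with compound and then given Aβ1-42 oligomers for 4 h at 37 °C. MTT (0.5 mg/mL in HBSS) was applied for 1 h, granules were solubilised in 10% Tween-20, and absorbance read at 570 nm (ref 690).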

For data set [10], the system named is SH-SY5Y. As to the kind of experiment: Antioxidant activity in human SH-SY5Y cells assessed as inhibition of H2O2-induced intracellular ROS generation at 5 uM preincubated with compound for 24 hrs followed by H2O2 addition after 30 mins by DCFH-DA dye based fluorescence assay. Type of data set: functional, cell-based. The method, boiled down:
(§1)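 SH-SY5Y cells, 2 × 10⁴/well, were allowed 24 h to attach, then given compound for 24 h at 37 °C. They were loaded with DCFH-DA ([…]) for 30 min at room temperature and then challenged with H₂O₂ or t-BuOOH, each at 50 µM, for 30 min. Results are percent inhibition of oxidant-induced ROS, mean ± SEM, n=3 independent experiments.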

For data set [11], the system named is SH-SY5Y. As to the kind of experiment: Antioxidant activity in human SH-SY5Y cells assessed as inhibition of tert-butyl hydroperoxide-induced intracellular ROS generation at 5 uM preincubated with compound for 24 hrs followed by tert-butyl hydroperoxide addition after 30 mins by DCFH-DA dye based fluorescence assay. Type of data set: functional, cell-based. The method, boiled down:
as §1

Data set [12] deals with SH-SY5Y. Briefly: Antioxidant activity in human SH-SY5Y cells assessed as increase in GSH level at 5 uM after 24 hrs by MCB-dye based fluorescence assay relative to control. Type of data set: functional. In short, it runs like this: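 SH-SY5Y cells, 2 × 10⁴/well, were allowed 24 h to attach, then given compound for 24 h at 37 °C in 5% CO₂. Medium was replaced with monochlorobimane for 30 min at 37 °C, and fluorescence read at ex 355/em 460 nm. Results are percent increase in GSH, mean ± SEM of three independent experiments.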

Data set [13] concerns the target T1, Nuclear factor erythroid 2-related factor 2 (Homo sapiens) (UniProt Q16236).
T1 sequence (whole entry): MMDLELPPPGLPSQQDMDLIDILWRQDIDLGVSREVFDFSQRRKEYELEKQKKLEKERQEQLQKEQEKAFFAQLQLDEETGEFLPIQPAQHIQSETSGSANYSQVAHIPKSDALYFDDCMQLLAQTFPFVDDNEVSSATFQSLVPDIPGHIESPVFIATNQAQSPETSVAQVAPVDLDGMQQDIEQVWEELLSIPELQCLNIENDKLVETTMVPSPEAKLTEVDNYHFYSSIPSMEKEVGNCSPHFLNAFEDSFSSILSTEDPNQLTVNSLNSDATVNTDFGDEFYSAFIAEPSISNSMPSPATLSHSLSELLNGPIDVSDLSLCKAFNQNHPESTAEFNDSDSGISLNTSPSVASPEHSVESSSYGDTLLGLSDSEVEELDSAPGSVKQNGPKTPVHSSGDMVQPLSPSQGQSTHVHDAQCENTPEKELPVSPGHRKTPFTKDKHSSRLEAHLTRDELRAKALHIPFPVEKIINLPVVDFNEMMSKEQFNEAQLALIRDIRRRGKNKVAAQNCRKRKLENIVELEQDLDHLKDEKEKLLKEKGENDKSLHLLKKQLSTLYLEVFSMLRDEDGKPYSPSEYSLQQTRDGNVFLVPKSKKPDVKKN
As to the kind of experiment: Activation of Nrf2 in human SH-SY5Y cells at 5 uM after 1 to 6 hrs by ELISA method. Type of data set: cell-based. The method, boiled down: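 SH-SY5Y cells, 2 × 10⁶ per dish, exposed to compound for 1, 3 and 6 h at 37 °C in 5% CO₂. Nuclear extracts were then taken and active Nrf2 measured by DNA-binding ELISA (antibody recognises ARE-bound Nrf2). Results are fold increase over matched untreated cells, mean ± SEM of three independent experiments, two-way ANOVA with Bonferroni.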

Active and inactive are the calls of the source. The calls are words filed in the database; no cut-off is given here.

`CCN(C)C(=O)Oc1cccc([C@H](C)N(C)C)c1` [RIVASTIGMINE]: in the data set on BV-2 [1], the result was Active. The viability at 1 µM in the data set on BV-2 [2] is 84%. In addition, the result in the data set on BV-2 [3] was inactive. Besides, in the data set on BV-2 [4], the inhibition result was “Active”.

As to `CCN(C)C(=O)Oc1cccc(CCNC(=O)CSCCCCN=C=S)c1`, the result in the data set with BV-2 [1] and in the data set with BV-2 [5] was Active. Also, the Activity is listed as 30 - 35% in the data set on BV-2 [6], 98.8% in the data set on BV-2 [7] and “Non-Toxic” in the data set on SH-SY5Y [8]. In addition, the result with SH-SY5Y [9] was inactive. Further, in the data set on BV-2 [4], the inhibition result is “Active”.

Turning to `CCN(C)C(=O)Oc1cccc(CNC(=O)C[S+]([O-])CCCCN=C=S)c1` (stereo unspecified), the result in the data set on BV-2 [1] and with BV-2 [5] was Active. Also, the Activity was 30 - 35% in the data set on BV-2 [6] and “Non-Toxic” with SH-SY5Y [8]. The outcome with SH-SY5Y [9] was inactive. In addition, in the data set with BV-2 [4], the inhibition entry is “Active”.

With `CCN(C)C(=O)Oc1cccc(NC(=O)C[S+]([O-])CCCCN=C=S)c1` (stereo unspecified), the outcome in the data set on BV-2 [1] and with BV-2 [5] was Active. The Activity was 30 - 35% in the data set with BV-2 [6] and “Non-Toxic” in the data set on SH-SY5Y [8]. In the data set on SH-SY5Y [9], the result was inactive. In the data set with BV-2 [4], the inhibition result was “Active”.

For the compound `CCN(C)C(=O)Oc1cccc(CCNC(=O)C[S+]([O-])CCCCN=C=S)c1` (stereo unspecified), the result in the data set with BV-2 [1] was Active. Besides, the Activity with BV-2 [6] was 30 - 35%; in the data set with SH-SY5Y [8] it was “Non-Toxic”. Further, in the data set on SH-SY5Y [9], the outcome was inactive. In addition, the inhibition result with BV-2 [4] was “Active”.

Regarding `CCN(C)C(=O)Oc1cccc(NC(=O)CSCCCCN=C=S)c1`, the result (with BV-2 [1]; in the data set with SH-SY5Y [10]; in the data set on SH-SY5Y [11]; in data set [13]) was Active. Further, the viability at 1 µM in the data set with BV-2 [2] was 93%. Further, the Activity with BV-2 [6] is 30 - 35%; in the data set on BV-2 [7], 114%; with SH-SY5Y [8], “Non-Toxic”; in the data set on SH-SY5Y [12], 35.6%. The outcome with SH-SY5Y [9] was inactive. In addition, the inhibition result with BV-2 [4] is “Active”.

For `CCN(C)C(=O)Oc1cccc(CNC(=O)CSCCCCN=C=S)c1`, the result in the data set with BV-2 [1], in the data set on BV-2 [5], in the data set on SH-SY5Y [10] and in the data set with SH-SY5Y [11] was Active. Moreover, the Activity in the data set on BV-2 [6] is on record as 30 - 35%; in the data set with BV-2 [7], 125.9%; in the data set with SH-SY5Y [8], “Non-Toxic”; in the data set on SH-SY5Y [12] it was 25.73%. For the same compound, the outcome (in [13]; in the data set with SH-SY5Y [9]) was inactive. The inhibition entry with BV-2 [4] is “Active”.

`C=CCSSCC=C`: the outcome in the data set with BV-2 [1] was Active.

The values are drawn from ChEMBL document CHEMBL4311984, “Design and synthesis of H2S-donor hybrids: A new treatment for Alzheimer's disease?” (Eur J Med Chem, 2019).
